Measurements reported in ChEMBL document CHEMBL1149246, “Discovery of bicyclic thymidine analogues as selective and high-affinity inhibitors of Mycobacterium tuberculosis thymidine monophosphate kinase” (J Med Chem, 2004).
The source made the active and inactive calls. No cut-off for these calls is given here.

How the values were obtained:
[1] = Selectivity index, Ki for human TMPK/Ki for Mycobacterium tuberculosis TMPK
[2] = target: T1, Thymidylate kinase (Homo sapiens) (UniProt P23919); test: Inhibition of human TMPK at 2 mM by coupled spectrophotometric assay
T1 sequence (whole entry): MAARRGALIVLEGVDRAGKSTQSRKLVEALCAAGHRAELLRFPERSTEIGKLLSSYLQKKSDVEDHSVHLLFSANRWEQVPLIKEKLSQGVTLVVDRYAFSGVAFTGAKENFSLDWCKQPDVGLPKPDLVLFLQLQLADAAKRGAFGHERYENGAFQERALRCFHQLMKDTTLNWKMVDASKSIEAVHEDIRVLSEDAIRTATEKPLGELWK
Outline: (§1)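 Thymidylate kinase activity (M. tuberculosis or human enzyme) measured by coupled spectrophotometric assay at 334 nm, following NADH consumption. Medium: 50 mM Tris-HCl pH 7.4, 50 mM KCl, 2 mM MgCl2, 0.2 mM NADH, 1 mM phosphoenol pyruvate, 2 units each lactate dehydrogenase, pyruvate kinase and nucleoside diphosphate kinase. ATP fixed at 0.5 mM, dTMP at 0.05 mM; analogue 0.1–2.5 mM.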

[3] = target: T2, Thymidylate kinase (Mycobacterium tuberculosis, UniProt P9WKE1); test: Inhibition of Mycobacterium tuberculosis TMPK by coupled spectrophotometric assay
T2 sequence (P9WKE1 whole entry): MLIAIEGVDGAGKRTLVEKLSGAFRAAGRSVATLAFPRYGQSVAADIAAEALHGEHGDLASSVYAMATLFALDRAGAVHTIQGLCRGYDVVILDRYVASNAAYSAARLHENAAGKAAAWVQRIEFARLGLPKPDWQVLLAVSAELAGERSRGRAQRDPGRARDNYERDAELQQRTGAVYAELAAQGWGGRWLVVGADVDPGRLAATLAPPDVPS

[4] = target: T3, Thymidylate kinase (Homo sapiens, UniProt P23919); test: (§2) Inhibition of human TMPK by coupled spectrophotometric assay; outline: as §1
T3 sequence (P23919 whole entry): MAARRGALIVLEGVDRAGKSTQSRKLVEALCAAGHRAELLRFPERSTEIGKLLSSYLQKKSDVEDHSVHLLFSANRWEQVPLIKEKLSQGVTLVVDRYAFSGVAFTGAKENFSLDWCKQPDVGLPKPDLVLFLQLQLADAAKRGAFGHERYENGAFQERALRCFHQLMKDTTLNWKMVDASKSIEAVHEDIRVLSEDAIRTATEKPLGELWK

[5] = target: T4, Thymidylate kinase (Mycobacterium tuberculosis) (UniProt P9WKE1); test: Inhibition of Mycobacterium tuberculosis TMPK at 1 mM by coupled spectrophotometric assay; outline: as §1
T4 sequence (whole entry): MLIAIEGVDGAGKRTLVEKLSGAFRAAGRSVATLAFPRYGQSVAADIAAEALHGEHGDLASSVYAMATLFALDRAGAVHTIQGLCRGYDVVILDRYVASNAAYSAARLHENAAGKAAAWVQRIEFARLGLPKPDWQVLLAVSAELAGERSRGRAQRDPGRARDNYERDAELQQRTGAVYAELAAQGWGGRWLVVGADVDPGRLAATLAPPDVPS

[6] = compound: Cc1cn([C@H]2C[C@H](O)[C@@H](COP(=O)(O)O)O2)c(=O)[nH]c1=O; test: as §2; outline: as §1

Molecule: Cc1cn([C@H]2C[C@H](O)[C@@H](COP(=O)(O)O)O2)c(=O)[nH]c1=O
- Selectivity index [1]: 1.1

Molecule: Cc1cn([C@@H]2C[C@H](CN=[N+]=[N-])[C@@H](CO)O2)c(=O)[nH]c1=O
- Activity [2]: inactive
- Ki [3]: 29 µM

Molecule: Cc1cn([C@@H]2O[C@H](CO)[C@H]3CNC(=O)O[C@H]32)c(=O)[nH]c1=O
- Ki [4]: 1100 µM
- Ki [3]: 13.5 µM
- Ratio Ki [1]: 81.5

Molecule: Cc1cn([C@@H]2O[C@H](CO)[C@@H](CN)[C@H]2F)c(=O)[nH]c1=O
- Activity [5]: inactive

Molecule: Cc1cn([C@@H]2O[C@H](CO)[C@@H](CN=[N+]=[N-])[C@H]2Cl)c(=O)[nH]c1=O
- Ki [3]: 180 µM

Molecule: Cc1cn([C@@H]2O[C@H](CF)[C@@H](CN=[N+]=[N-])[C@H]2F)c(=O)[nH]c1=O
- Ki [3]: 80 µM

Molecule: Cc1cn([C@@H]2O[C@H](CO)[C@H]3CNC(=S)O[C@H]32)c(=O)[nH]c1=O
- Ki [4]: 700 µM
- Ki [3]: 3.5 µM
- Ratio Ki [1]: 200

Molecule: Cc1cn([C@@H]2O[C@H](CO)[C@@H](CN=[N+]=[N-])[C@H]2F)c(=O)[nH]c1=O
- Ki [3]: 165 µM

Molecule: Cc1cn([C@@H]2O[C@H](CO)[C@@H](CN)[C@H]2Cl)c(=O)[nH]c1=O
- Ki [3]: 390 µM

Molecule: Cc1cn([C@H]2C[C@H](O)[C@@H](CO)O2)c(=O)[nH]c1=O [DOXRIBTIMINE]
- Ki [4]: 180 µM

Molecule: Cc1cn([C@H]2C[C@H](CN=[N+]=N)[C@@H](CO)O2)c(=O)[nH]c1=O
- Ki [4]: 1040 µM
- Ki [3]: 40 µM
- Ratio Ki [1]: 26

Molecule: Cc1cn([C@H]2C[C@H](CN)[C@@H](CO)O2)c(=O)[nH]c1=O
- Ki [4]: 220 µM
- Ratio Ki [1]: 3.9

B1: Thymidylate kinase (Homo sapiens), P23919 (protein)
chain: MAARRGALIVLEGVDRAGKSTQSRKLVEALCAAGHRAELLRFPERSTEIGKLLSSYLQKKSDVEDHSVHLLFSANRWEQVPLIKEKLSQGVTLVVDRYAFSGVAFTGAKENFSLDWCKQPDVGLPKPDLVLFLQLQLADAAKRGAFGHERYENGAFQERALRCFHQLMKDTTLNWKMVDASKSIEAVHEDIRVLSEDAIRTATEKPLGELWK
- Km [6]: 5 µM
